Drawing on ChEMBL document CHEMBL1131218, “Antineoplastic agents. 379. Synthesis of phenstatin phosphate” (J Med Chem, 1998), this text covers IC50, inhibition and GI50 for 16 compounds.

pIC50: −log10 of the molar value. Converted amounts (≈) assume the structure as drawn.

The target of one assay is Tubulin (Bos taurus, UniProt Q6B856+Q862L2+Q862F3). As to the kind of experiment: The compound was tested for the concentration to inhibit 50% of tubulin polymerization. Format: protein assay. Summed up: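 Purified bovine brain tubulin at 1.0 mg/mL (10 μM) in 0.8 M monosodium glutamate pH 6.6 with 4% DMSO. Drug was preincubated with tubulin for 15 min at 30 °C, then chilled. GTP was added to 0.4 mM and assembly started by a jump from 0 to 30 °C, followed by spectrophotometer.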

The species entered for the next assay is Bos taurus. As to the kind of experiment: Percentage inhibition of colchicine binding to tubulin by compound was evaluated. Also noted: concentration or dose not given beside the values. As to conditions: concentration not given here.
The next assay concerns SK-MEL-5. As to the kind of experiment: The compound was tested for the concentration to inhibit 50% of melanoma SK-MEL-5 cell lines. Format: functional. As to conditions: Homo sapiens.
For a further assay, the system named is NCI-H460. As to the kind of experiment: The compound was tested for the concentration to inhibit 50% lung-NSC NCI-H460 cell lines. Format: functional. The note with it: Homo sapiens.
The test system of the next assay is SF-295. As to the kind of experiment: The compound was tested for the concentration to inhibit 50% of CNS SF-295 cell lines. As to conditions: Homo sapiens. Format: functional.
The next assay concerns OVCAR. As to the kind of experiment: The compound was tested for the concentration to inhibit 50% of ovarian OVCAR cell lines. Format: functional. The note with it: Homo sapiens.
The test system of the next assay is A498. As to the kind of experiment: The compound was tested for the concentration to inhibit 50% of renal A498 cell lines. Format: functional. The note with it: Homo sapiens.
The subject of the next assay is KM-20L2. As to the kind of experiment: The compound was tested for the concentration to inhibit 50% of colon KM20L2 cell lines. Format: functional. As to conditions: Homo sapiens.
In another assay the test system is P388. As to the kind of experiment: The compound was tested for the concentration to inhibit 50% of leukemia P388 cell lines. The note with it: Mus musculus. Format: functional.
Assay [1] concerns Panel NCI-60 (60 carcinoma cell lines). As to the kind of experiment: The compound was tested for the concentration for 50% growth inhibition of NCI 60 cell line human tumor screen expressed in 10e-8 M. Format: functional. The procedure, abridged: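 NCI 60-cell-line screen, run in triplicate. Compounds tested in three concentration ranges (top 10⁻⁵, 10⁻⁶ and 10⁻⁷ M), each with five 10-fold dilutions. The mean panel GI50 across lines is reported with SD.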

Assay [2] is described as follows: Concentration to inhibit 50% of tubulin polymerization from bovine brain. Set-up: species or system Bos taurus. The procedure, abridged:
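Purified, electrophoretically homogeneous bovine brain tubulin at 1.0 mg/mL (10 μM) in 0.8 M monosodium glutamate pH 6.6 with 4% (v/v) DMSO and varying drug concentrations. Preincubated 15 min at 30 °C, chilled on ice, then GTP added (0.4 mM final). Assembly started by a jump from 0 to 30 °C and followed by turbidity. IC50 taken from extent of assembly at 20 min. Active compounds run in at least three independent experiments.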

The IC50 is the concentration needed to halve the response being measured. The inhibition is the relative decrease from the control value, in per cent. For `COc1ccc(/C=C\c2cc(OC)c(OC)c(OC)c2)cc1`, the concentration for half-maximal inhibition (IC50) on Tubulin stood at 1.3 µM. Besides, in the assay filed under Bos taurus, the inhibition is 97%.

By GI50 is commonly meant the concentration giving 50% growth inhibition. Consider `COc1ccc(/C=C\c2cc(OC)c(OC)c(OC)c2)cc1OP(=O)([O-])[O-].[Na+].[Na+]` [FOSBRETABULIN DISODIUM], for which the GI50 is 0.041 µg/mL in the assay with SK-MEL-5; 0.029 µg/mL with NCI-H460; 0.036 µg/mL with SF-295; 0.023 µg/mL with OVCAR; 0.041 µg/mL in the assay on A498; 0.34 µg/mL in the assay with KM-20L2. For the same compound, it took 0.0004 µg/mL to inhibit growth in the assay with P388 by half (GI50). In addition, at Tubulin, the IC50 was > 80 µM. In addition, in the assay listed under Bos taurus, the inhibition came out at 4%.

By pIC50 is commonly meant the negative decadic logarithm of the IC50, by convention in mol/L. Turning to `COc1ccc(C(=O)c2cc(OC)c(OC)c(OC)c2)cc1O` [PHENSTATIN], the GI50 amounted to 0.0038 µg/mL (≈ 0.0119 µM) in the assay with SK-MEL-5; 0.0057 µg/mL (≈ 0.0179 µM) with NCI-H460; 0.052 µg/mL (≈ 0.163 µM) with SF-295; 0.0601 µM in assay [1]; 0.0023 µg/mL (≈ 0.00723 µM) with OVCAR; 0.38 µg/mL (≈ 1.19 µM) with A498. Further, the concentration for 50% growth inhibition (GI50) with KM-20L2 turned out to be 0.04 µg/mL (≈ 0.126 µM); in the assay on P388, 0.0033 µg/mL (≈ 0.0104 µM). The compound also showed an inhibition in the assay filed under Bos taurus of 86%. Further, the negative logarithm of the IC50 (pIC50) in [2] was 6.00.

`COc1ccc(C(=O)c2cc(OC)c(OC)c(OC)c2)cc1OC(C)=O`: the half-maximal inhibitory concentration (IC50) at Tubulin was 3.5 µM. Moreover, in the assay listed under Bos taurus, the inhibition was 71%.

`COc1cc(C(=O)c2ccc3c(c2)OCO3)cc(OC)c1OC` had an inhibition in the assay listed under Bos taurus of 0%. The compound further displayed a GI50 in assay [1] of 2.7 µM. Moreover, in [2], the pIC50 was 4.82.

In turn, `COc1cc(C(=O)c2cc(F)cc(F)c2)cc(OC)c1OC` gave an inhibition in the assay filed under Bos taurus of 0%. In [1], the GI50 was determined as 4.94 µM. Besides, the negative-log IC50 (pIC50) in assay [2] is 4.41.

For `COc1ccc(C(=O)c2cc(OC)c(OC)c(OC)c2)cc1OP(=O)([O-])O.[Na+]`, the GI50 in the assay with SK-MEL-5 was found to be 0.0047 µg/mL; in the assay on NCI-H460, 0.035 µg/mL; in the assay with SF-295 it was 0.012 µg/mL; in the assay with OVCAR, 0.0025 µg/mL; with A498 it was 0.05 µg/mL; in the assay on KM-20L2 it was 0.27 µg/mL. Also, the GI50 in the assay with P388 was < 0.001 µg/mL. At Tubulin, the IC50 was found to be 21 µM. In the assay filed under Bos taurus, this compound showed an inhibition of 37%.

`COc1ccc(Cc2cc(OC)c(OC)c(OC)c2)cc1` gave an inhibition in the assay listed under Bos taurus of 56%. The compound also gave a pIC50 in assay [2] of 5.36.

As for `COc1cc(C(=O)c2cc(Cl)cc(Cl)c2)cc(OC)c1OC`, the inhibition in the assay filed under Bos taurus was determined as 1%. The compound also showed a 50% growth inhibitory concentration (GI50) in assay [1] of 5.12 µM. The compound also had a negative-log IC50 (pIC50) in assay [2] of 4.44.

Take `COc1ccc(/C=C\c2cc(OC)c(OC)c(OC)c2)cc1O`: the inhibition in the assay filed under Bos taurus turned out to be 97%.

The compound `COc1ccc(Cc2cc(OC)c(OC)c(OC)c2)cc1O` registered an inhibition in the assay filed under Bos taurus of 65%. Besides, the pIC50 in assay [2] was 5.48.

In the assay filed under Bos taurus, `COc1ccc(CCc2cc(OC)c(OC)c(OC)c2)cc1O` displayed an inhibition of 77%. This compound showed a pIC50 in [2] of 5.68.

As to `COc1cc(C(=O)c2cc(C)cc(C)c2)cc(OC)c1OC`, in the assay listed under Bos taurus, the inhibition worked out at 7%. In assay [1], the 50% growth inhibitory concentration (GI50) stood at 3.48 µM. Further, the negative-log IC50 (pIC50) in [2] was 4.96.

On to `COc1ccc(C(=O)c2cc(OC)c(OC)c(OC)c2)cc1OC`, for which the inhibition in the assay listed under Bos taurus came out at 1%. Further, growth in [1] was halved (GI50) at 5.11 µM. The same compound showed a negative-log IC50 (pIC50) in [2] of 4.82.

As to `COc1ccc(CCc2cc(OC)c(OC)c(OC)c2)cc1`, the inhibition in the assay listed under Bos taurus turned out to be 54%. In addition, in [2], the negative-log IC50 (pIC50) is 5.49.

In the case of `COc1cc(OC)cc(C(=O)c2cc(OC)c(OC)c(OC)c2)c1`, in the assay listed under Bos taurus, the inhibition stood at 58%. This compound showed a GI50 in [1] of 0.543 µM. Further, in assay [2], the negative logarithm of the IC50 (pIC50) was 5.44.
